ChEMBL document CHEMBL5653631, “A Potent and Selective ULK1 Inhibitor Suppresses Autophagy and Sensitizes Cancer Cells to Nutrient Stress” (iScience, 2018)
One block for each compound: values may come before it.

What was measured:
Homo sapiens = organism: Homo sapiens; assay: Inhibition of human recombinant KHS1 at 500 nM in presence of ATP by radiometric assay relative to control
[1] = target: T1, Cytoplasmic tyrosine-protein kinase BMX (Homo sapiens) (UniProt P51813); assay: Inhibition of human recombinant BMX at 500 nM in presence of ATP by radiometric assay relative to control
T1 sequence (whole entry): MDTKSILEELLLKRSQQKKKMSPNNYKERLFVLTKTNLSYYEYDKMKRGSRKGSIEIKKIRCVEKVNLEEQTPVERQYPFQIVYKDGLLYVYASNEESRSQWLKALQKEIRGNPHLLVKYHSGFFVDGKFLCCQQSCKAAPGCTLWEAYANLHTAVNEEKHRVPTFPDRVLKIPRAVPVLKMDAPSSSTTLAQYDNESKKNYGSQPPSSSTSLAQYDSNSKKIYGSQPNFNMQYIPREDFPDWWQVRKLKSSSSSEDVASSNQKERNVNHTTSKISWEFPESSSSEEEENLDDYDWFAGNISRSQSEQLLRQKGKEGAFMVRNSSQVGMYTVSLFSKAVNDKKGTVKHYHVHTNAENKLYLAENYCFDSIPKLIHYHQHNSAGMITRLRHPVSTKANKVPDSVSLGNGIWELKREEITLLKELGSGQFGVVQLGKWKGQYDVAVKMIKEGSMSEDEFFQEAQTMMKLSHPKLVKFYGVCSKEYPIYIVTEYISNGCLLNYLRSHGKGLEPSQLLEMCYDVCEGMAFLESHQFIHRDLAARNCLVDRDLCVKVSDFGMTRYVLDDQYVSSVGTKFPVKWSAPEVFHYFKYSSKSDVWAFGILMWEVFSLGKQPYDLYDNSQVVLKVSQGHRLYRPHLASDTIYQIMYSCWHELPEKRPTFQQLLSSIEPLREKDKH
In short: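 Part of a radiometric in vitro activity panel of 327 recombinant human kinases. Each kinase was tested in duplicate at one inhibitor concentration. Activity remaining was expressed as a percentage of the vehicle control, and percent inhibition was taken as 100 minus that value.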

[2] = target: Casein kinase II subunit alpha (Homo sapiens) (UniProt P68400); assay: Inhibition of human recombinant CK2a1 at 500 nM related to control ULK1
[3] = target: Cyclin-dependent kinase 1 (Homo sapiens) (UniProt P06493); assay: Inhibition of human recombinant CDC2 at 500 nM in presence of ATP by radiometric assay relative to control
[4] = target: Serine/threonine-protein kinase SIK3 (Homo sapiens) (UniProt Q9Y2K2); assay: Inhibition of human recombinant QSK at 40 nM related to control ULK1
[5] = target: Tyrosine-protein kinase Fgr (Homo sapiens) (UniProt P09769); assay: Inhibition of human recombinant FGR at 40 nM related to control ULK1
[6] = target: T2, Serine/threonine-protein kinase PLK4 (Homo sapiens) (UniProt O00444); assay: Inhibition of human recombinant PLK4 at 15 nM related to control ULK1
T2 sequence (whole entry): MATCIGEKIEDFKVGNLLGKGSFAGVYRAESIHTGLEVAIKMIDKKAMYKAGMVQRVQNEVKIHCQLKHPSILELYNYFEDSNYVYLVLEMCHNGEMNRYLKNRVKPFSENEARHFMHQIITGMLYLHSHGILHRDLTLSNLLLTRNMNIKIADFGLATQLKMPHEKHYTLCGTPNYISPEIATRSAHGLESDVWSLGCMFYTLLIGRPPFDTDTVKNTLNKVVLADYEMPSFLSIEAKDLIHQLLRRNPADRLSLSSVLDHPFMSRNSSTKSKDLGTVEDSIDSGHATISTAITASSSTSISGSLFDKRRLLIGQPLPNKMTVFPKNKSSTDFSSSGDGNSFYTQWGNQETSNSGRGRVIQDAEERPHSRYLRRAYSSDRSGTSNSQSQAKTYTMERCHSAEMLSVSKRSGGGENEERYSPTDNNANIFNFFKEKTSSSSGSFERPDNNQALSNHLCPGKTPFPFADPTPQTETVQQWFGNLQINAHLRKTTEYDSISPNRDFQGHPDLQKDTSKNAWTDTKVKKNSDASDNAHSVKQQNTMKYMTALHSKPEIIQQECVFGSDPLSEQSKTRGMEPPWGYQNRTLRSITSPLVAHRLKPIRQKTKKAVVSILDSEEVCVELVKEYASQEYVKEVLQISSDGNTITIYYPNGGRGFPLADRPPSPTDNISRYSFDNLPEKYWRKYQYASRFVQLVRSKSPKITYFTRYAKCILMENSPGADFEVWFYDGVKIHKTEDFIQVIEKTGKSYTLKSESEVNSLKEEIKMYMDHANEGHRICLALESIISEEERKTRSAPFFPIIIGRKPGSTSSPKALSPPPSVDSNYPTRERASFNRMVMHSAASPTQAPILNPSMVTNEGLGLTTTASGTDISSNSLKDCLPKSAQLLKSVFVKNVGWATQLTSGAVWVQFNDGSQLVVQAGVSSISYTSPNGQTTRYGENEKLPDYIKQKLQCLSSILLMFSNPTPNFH

[7] = target: T3, Tyrosine-protein kinase ITK/TSK (Homo sapiens) (UniProt Q08881); assay: Inhibition of human recombinant ITK at 15 nM in presence of ATP by radiometric assay relative to control
T3 sequence (whole entry): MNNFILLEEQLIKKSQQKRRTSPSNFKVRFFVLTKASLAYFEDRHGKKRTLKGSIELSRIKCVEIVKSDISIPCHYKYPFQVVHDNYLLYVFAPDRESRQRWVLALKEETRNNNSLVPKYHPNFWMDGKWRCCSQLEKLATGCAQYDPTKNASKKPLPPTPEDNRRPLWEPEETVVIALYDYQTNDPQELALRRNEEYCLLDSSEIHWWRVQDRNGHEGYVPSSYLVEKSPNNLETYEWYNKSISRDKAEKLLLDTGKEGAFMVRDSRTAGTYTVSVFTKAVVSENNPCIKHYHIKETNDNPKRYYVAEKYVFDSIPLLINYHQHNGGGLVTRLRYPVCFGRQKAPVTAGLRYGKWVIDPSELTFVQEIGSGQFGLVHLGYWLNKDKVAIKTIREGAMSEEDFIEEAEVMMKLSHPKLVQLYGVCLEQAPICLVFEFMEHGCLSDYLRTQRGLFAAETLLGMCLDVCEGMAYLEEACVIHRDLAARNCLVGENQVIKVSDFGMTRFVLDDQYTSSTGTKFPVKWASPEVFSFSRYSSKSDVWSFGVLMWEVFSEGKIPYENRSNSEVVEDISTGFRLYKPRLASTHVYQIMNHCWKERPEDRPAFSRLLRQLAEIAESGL

[8] = target: Cyclin-dependent kinase 9 (Homo sapiens) (UniProt P50750); assay: Inhibition of human recombinant CDK9 at 15 nM related to control ULK1
Sequence of Cyclin-dependent kinase 9 (Homo sapiens) (P50750 whole entry): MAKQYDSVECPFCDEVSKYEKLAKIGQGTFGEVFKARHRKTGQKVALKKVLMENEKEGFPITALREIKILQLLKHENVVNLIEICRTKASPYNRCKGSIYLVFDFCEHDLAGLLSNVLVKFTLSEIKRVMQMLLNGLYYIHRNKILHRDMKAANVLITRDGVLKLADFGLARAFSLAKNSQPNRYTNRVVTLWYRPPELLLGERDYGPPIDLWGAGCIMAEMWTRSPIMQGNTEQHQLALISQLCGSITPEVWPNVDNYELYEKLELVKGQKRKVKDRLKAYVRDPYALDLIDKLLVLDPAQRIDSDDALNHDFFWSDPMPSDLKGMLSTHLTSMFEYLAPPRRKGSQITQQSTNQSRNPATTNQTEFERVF

Sequence of Tyrosine-protein kinase Fgr (Homo sapiens) (P09769 2-529 limits assumed): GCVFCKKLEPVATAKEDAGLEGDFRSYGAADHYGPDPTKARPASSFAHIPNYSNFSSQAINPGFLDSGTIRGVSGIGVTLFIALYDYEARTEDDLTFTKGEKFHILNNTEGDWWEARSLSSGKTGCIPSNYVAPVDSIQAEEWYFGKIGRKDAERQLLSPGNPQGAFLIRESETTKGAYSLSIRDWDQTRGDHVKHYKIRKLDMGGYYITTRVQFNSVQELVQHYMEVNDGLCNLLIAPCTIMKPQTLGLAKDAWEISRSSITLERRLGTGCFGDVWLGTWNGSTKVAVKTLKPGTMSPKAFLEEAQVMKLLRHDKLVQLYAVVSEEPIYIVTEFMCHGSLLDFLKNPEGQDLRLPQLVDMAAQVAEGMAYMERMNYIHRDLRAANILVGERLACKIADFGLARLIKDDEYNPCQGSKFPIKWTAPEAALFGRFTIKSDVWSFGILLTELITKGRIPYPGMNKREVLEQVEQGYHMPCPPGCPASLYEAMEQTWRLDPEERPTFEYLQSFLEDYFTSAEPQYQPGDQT
Sequence of Casein kinase II subunit alpha (Homo sapiens) (P68400 whole entry, looked up): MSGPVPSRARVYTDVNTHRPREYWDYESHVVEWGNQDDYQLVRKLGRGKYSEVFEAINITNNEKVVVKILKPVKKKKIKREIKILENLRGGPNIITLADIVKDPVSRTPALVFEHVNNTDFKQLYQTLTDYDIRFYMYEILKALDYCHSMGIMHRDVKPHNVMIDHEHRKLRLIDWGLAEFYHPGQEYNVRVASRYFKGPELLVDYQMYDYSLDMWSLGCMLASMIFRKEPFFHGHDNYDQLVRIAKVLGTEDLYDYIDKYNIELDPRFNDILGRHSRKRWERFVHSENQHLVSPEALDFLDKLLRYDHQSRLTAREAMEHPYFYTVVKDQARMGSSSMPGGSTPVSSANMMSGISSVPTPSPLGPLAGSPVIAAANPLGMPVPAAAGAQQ
Sequence of Serine/threonine-protein kinase SIK3 (Homo sapiens) (Q9Y2K2 whole entry, looked up): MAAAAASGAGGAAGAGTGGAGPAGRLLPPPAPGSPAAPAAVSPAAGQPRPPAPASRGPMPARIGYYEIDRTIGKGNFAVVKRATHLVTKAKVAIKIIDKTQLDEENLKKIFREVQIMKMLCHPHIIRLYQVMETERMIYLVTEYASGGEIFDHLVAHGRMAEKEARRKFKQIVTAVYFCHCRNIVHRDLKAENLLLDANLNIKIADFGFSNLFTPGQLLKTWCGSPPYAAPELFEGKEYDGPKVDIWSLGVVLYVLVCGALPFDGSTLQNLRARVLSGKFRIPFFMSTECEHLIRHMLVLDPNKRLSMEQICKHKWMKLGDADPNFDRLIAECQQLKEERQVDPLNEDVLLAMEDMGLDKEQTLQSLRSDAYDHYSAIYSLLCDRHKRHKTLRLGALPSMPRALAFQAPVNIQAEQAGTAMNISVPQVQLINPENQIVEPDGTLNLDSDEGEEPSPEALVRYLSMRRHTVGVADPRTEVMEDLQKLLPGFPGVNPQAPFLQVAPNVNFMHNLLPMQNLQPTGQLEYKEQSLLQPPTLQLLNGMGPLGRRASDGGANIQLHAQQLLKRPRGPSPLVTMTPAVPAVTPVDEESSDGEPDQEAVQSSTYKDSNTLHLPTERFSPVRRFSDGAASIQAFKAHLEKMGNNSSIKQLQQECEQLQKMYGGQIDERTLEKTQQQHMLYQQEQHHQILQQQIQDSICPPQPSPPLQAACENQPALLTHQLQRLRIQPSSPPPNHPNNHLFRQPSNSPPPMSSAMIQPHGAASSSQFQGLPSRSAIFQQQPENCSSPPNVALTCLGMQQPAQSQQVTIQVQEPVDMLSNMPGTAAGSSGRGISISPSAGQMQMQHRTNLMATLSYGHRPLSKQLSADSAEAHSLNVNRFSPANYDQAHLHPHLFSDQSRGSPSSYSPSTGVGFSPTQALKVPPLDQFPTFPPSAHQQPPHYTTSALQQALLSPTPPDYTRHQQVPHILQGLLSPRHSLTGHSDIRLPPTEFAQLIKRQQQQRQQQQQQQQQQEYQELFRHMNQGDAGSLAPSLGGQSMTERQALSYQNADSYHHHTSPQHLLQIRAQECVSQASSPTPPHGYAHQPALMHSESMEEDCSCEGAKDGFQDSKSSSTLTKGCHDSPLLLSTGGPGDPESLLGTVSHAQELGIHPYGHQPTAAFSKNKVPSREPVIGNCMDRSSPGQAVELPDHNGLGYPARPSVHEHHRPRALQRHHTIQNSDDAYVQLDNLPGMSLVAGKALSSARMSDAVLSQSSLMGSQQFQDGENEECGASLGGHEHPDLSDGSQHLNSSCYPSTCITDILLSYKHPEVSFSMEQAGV
Sequence of Cyclin-dependent kinase 1 (Homo sapiens) (P06493 whole entry, looked up): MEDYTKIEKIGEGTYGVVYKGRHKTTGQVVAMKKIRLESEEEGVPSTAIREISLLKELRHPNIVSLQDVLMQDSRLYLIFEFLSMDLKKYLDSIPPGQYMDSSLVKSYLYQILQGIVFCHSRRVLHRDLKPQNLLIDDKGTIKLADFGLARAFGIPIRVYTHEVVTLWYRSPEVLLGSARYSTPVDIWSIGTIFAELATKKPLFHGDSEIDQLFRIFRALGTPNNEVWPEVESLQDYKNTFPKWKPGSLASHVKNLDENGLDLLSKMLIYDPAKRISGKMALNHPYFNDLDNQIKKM

inhibition (Homo sapiens): 11%
inhibition [1]: 16%
fold change (FC) [2]: 0.19
inhibition [3]: 30%
Structure (SMILES): CNC(=O)c1ccccc1Oc1nc(Nc2cc(OC)c(OC)c(OC)c2)ncc1Br

fold change (FC) [4]: 0.81
fold change (FC) [5]: 0.05
Structure (SMILES): O=C(N[C@@H](C1CC1)C(F)(F)F)c1cc(-c2cnn3cc(-c4ccc(F)cc4)cnc23)cs1

fold change (FC) [6]: 0.35
inhibition [7]: 4%
fold change (FC) [8]: 0
Structure (SMILES): CC(C)[C@H](NC(=O)c1cc(-c2cnn3cc(-c4ccc(OCCN5CCCCC5)cc4)cnc23)cs1)C(F)(F)F
